Compound activity: PubChem, Broad Institute
miR122 inh: miR-122 inhibition in Huh7 cells; Huh7 miR-122 Renilla luciferase sensor, 48 h; neutral wells = 0, positive control = 100; activation (reporter increase), % at 12.5 µM; 340,000 compounds, 0.3% hits; AID 602342;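 active = mean replicate activation score at least 90 and every replicate individually at or above 90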;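 note: higher luciferase means less miR-122 activity so hits act as miR-122 inhibitors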
Env fusion inh: HIV envelope-mediated fusion inhibition | inhibition, % at 12.3 µM | HeLa-JRFL Env/CEM21 cell fusion, luciferase | 360,000 compounds, 1.1% hits;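 active = mean replicate inhibition score of at least 50 and every replicate individually at or above 50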
FN deposition inh: fibronectin deposition inhibition | AH1F fibroblasts, Alexa488-fibronectin deposition fluorescence, overnight | inhibition, % at 12.6 µM | 350,000 compounds, 0.086% hits | AID 743247;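 active = mean inhibition across replicates of 30% or more, regardless of how many single replicates reach that level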
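test system = AH1F fibroblasts assembling fluorescent fibronectin matrix | quantity = 10000 AH1F cells per well | buffer or medium = DMEM plus 2% serum, read in PBS | doses = single dose, pinned | incubation = 1 h cell attachment, overnight exposure to compound and label | detection = fluorescence at 485 nm excitation, 525 nm emission | read-out basis = inhibition from reduced deposited-fibronectin fluorescence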
Vif imaging: inhibitors of HIV Vif. HEK293T cells, Vif self-association by quenched fluorescence, imaging, 24 h. inhibition, % at 7.49 µM. 340,000 compounds, 0.35% hits; in the data active = inhibition above about 50%, passing the limit was not always enough
S100A4 inh HTS: blocks human S100A4 binding to myosin IIA peptide; P26447; S100A4/TAMRA-MyoIIA peptide fluorescence polarization; inhibition, % at 10.7 µM; 360,000 compounds, 0.14% hits; AID 652163;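 active = mean inhibition of at least 70% across replicates, with every replicate also reaching that level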
Target sequence (P26447 whole entry, looked up): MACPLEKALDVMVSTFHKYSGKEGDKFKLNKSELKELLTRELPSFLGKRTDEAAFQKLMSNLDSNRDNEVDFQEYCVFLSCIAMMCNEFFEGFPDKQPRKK
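assay system = human S100A4 monomer with TAMRA-labelled myosin IIA peptide | also added = labelled myosin peptide probe, 5 nM | incubation = 5 min between mix addition and reading | control set = DMSO and TFP controls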
rRNA inh HTS: inhibitors of bacterial rRNA selective over humanized ribosomes | E. coli WT GFP vs humanized-ribosome RFP mutants, fluorescence, 24 h; stronger effect = lower value; DMSO median 0, no signal -100 | GFP signal change (wild-type ribosome), % (test concentration not listed) | 350,000 compounds, 1.6% hits | AID 720706;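 active = significant combined selectivity score with lowered wild-type GFP, culture density cut under 30%, mutant RFP and density less affected; inactive = any of these conditions unmet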
Hits are given with their value; . = inactive; / = no result shown; [ ] = another dose, or the depositor's remark. In the library only some 2.6% were active in any assay of this set; here they are far more common.

SMILES | miR122 inh | Env fusion inh | FN deposition inh | Vif imaging | S100A4 inh HTS | rRNA inh HTS
O=C(C[C@H]1CC[C@@H](NC(=O)C2CCOCC2)[C@@H](CO)O1)Nc1ccccc1 | / | / | / | / | . | .
COC(=O)c1ccc(NC(=O)c2nc(S(=O)(=O)Cc3cccc(C)c3)ncc2Cl)cc1 | . | . | 53 | . | . | .
C=CCn1c(-c2cc3c(s2)CCC(CC)C3)n[nH]c1=S (stereo unspecified) | / | . | . | . | . | -38
CCOC(=O)C1C(=O)C=C(c2cccs2)CC1c1ccccc1 (stereo unspecified) | / | . | . | . | . | -28
COCC(=O)Nc1ccc2c(c1)C(=O)N(C)C[C@@H](OC)[C@@H](C)CN(C(=O)c1ccccc1F)[C@H](C)CO2 | . | . | . | / | . | .
Cc1noc(C)c1NC(=O)N(C)C[C@@H]1OCCCC[C@H](C)Oc2ccc(NC(=O)Cc3ccccc3)cc2C(=O)N([C@H](C)CO)C[C@H]1C | . | . | / | / | . | .
O=C(NN=Cc1ccccc1O)C1CC1 | / | / | . | . | . | .
CCCCCc1cc(=O)oc2c(C(CCN3CCCC(C)C3)c3ccc(OC)cc3)c(OC)cc(OC)c12 (stereo unspecified) | . | . | . | . | . | -37
CC[C@H]1C(c2ccc(F)cc2)=NN(c2ccccc2)[C@@H]1CO | . | 60 | . | . | . | .
C[C@@H]1CCCCO[C@@H](CN(C)Cc2ccncc2)[C@@H](C)CN([C@H](C)CO)C(=O)c2cc(N(C)C)ccc2O1 | . | . | / | / | / | .
C=CCC[C@H](Cc1ccc(F)cc1)C(=O)OC[C@@H](NC(=O)[C@@H](CC=C)CC(=O)N(CCO)Cc1ccccc1)C(C)(C)C | . | 72 | . | . | . | .
C[C@@H]1CN([C@H](C)CO)C(=O)c2cccc(NC(=O)c3nc4ccccc4s3)c2O[C@H]1CN(C)Cc1ccncc1 | . | / | / | / | . | .
Cc1ccc(S(=O)(=O)N2CCOCC2)cc1NC(=O)COC(=O)c1cccc(Cl)c1Cl | / | / | . | . | . | -32
CN(C(=S)NC1CCCCC1)C1(c2ccccc2Cl)CCCCC1=O (stereo unspecified) | / | 93 | . | . | / | /
O=C(NNC1CC(=O)N(c2cccc(Cl)c2)C1=O)c1cccs1 (stereo unspecified) | . | . | . | 52.5 | / | /
CN(Cc1ccc(OC(F)F)cc1)C(=O)c1ccccc1Sc1ccccc1C#N | / | 56.0 | / | . | . | .
O=C1CN(Cc2ccc(F)cc2)C[C@@H]2[C@H](c3ccc(-c4cccnc4)cc3)[C@@H](CO)N12 | / | / | / | / | . | .
CCNC(=O)C[C@@H]1CC[C@@H]2[C@H](COc3ccc(NC(=O)Nc4ccccc4C)cc3C(=O)N2C)O1 | . | . | . | / | . | .
CC(C)NC(=O)Nc1ccc2c(c1)C(=O)N([C@H](C)CO)C[C@@H](C)[C@@H](CN(C)Cc1ccc(C(F)(F)F)cc1)OCCCC[C@@H](C)O2 | . | . | . | / | . | .
O=c1[nH]c2cc([N+](=O)[O-])ccc2c2ccc([N+](=O)[O-])cc12 | / | . | . | . | . | .
COc1ccc(NC(=O)Nc2ccc3c(c2)C(=O)N([C@H](C)CO)C[C@H](C)[C@H](CN(C)S(=O)(=O)c2ccc(F)cc2)O3)cc1 | . | 69.3[16.7 µM] | / | / | / | .
O=c1c2ccccc2nc(COc2ccccc2)n1/N=C/c1ccc(O)cc1O | / | . | . | . | . | -31
COC(=O)c1cc(S(=O)(=O)NCC2CCN(C(=O)C(=O)c3cc4ccccc4o3)CC2)cs1 | / | . | . | / | . | -18.8
COc1ccc(NC(=O)Nc2ccc3c(c2)C(=O)N([C@@H](C)CO)C[C@H](C)[C@H](CN(C)S(=O)(=O)c2ccc(OC)cc2)O3)cc1 | . | 82.6[16.7 µM] | / | / | . | .
C[C@H]1CN([C@@H](C)CO)S(=O)(=O)c2ccc(C#CCN(C)C)cc2O[C@@H]1CN(C)Cc1cccnc1 | . | . | . | / | . | .
SMILES | miR122 inh | Env fusion inh | FN deposition inh | Vif imaging | S100A4 inh HTS | rRNA inh HTS
O=P(OC1CCCCC1)(OC1CCCCC1)C(O)c1ccc(Cl)cc1Cl (stereo unspecified) | . | 61 | . | . | / | /
CCCNC(=O)N1CC2(C1)CN(C(=O)CC1CC1)[C@H](CO)c1[nH]c3cc(OC)ccc3c12 | / | / | / | / | / | .
CN(C)c1ccc(C(O)P(=O)(OC2CCCCC2)OC2CCCCC2)cc1 (stereo unspecified) | . | . | . | . | . | -34
CCOC(=O)C1=C(C)N(CCO)C(=O)NC1c1ccccc1 (stereo unspecified) | . | / | / | 63.2 | . | .
COC(=O)c1ccc(Oc2cc(C)nc(NCc3ccccc3)n2)cc1 | . | / | / | . | . | /
CCOCC(=O)NC1CCc2cc(OC(=O)COCC)c(OC)c(OC)c2-c2ccc(SC)c(=O)cc21 (stereo unspecified) | . | . | / | 95 | . | .
O=C(C[C@@H]1C=C[C@@H](NC(=O)CC2CC2)[C@H](CO)O1)NCc1ccccc1 | / | / | / | / | . | .
COc1cccc(NC(=S)N(CCCN2CCC(C)CC2)Cc2cccs2)c1 | / | . | . | . | . | .
O=C1OC(CN(Cc2ccccc2)Cc2ccccc2)CN1N=Cc1ccc([N+](=O)[O-])o1 (stereo unspecified) | . | 83 | . | . | . | .
COc1cc(/C=N/NS(=O)(=O)c2ccc(C)cc2)ccc1OCc1ccc(C(=O)O)cc1 | / | 72 | . | . | / | /
COc1ccc(C#Cc2cnc3c(c2)C(=O)N([C@@H](C)CO)C[C@@H](C)[C@@H](CN(C)C(C)=O)O3)cc1 | / | / | . | / | . | .
Cc1cc(/C=C2/C(=O)N(C)C(=S)N2C)ccc1N1CCCC1 | . | . | . | . | . | .
CCOC(=O)C1=CCN(S(=O)(=O)c2cccc(Cl)c2)C1c1ccc(C)cc1 (stereo unspecified) | . | / | . | . | . | .
COc1ccccc1C(O)P(=O)(OC1CCCCC1)OC1CCCCC1 (stereo unspecified) | / | . | . | . | . | .
CC(=O)Nc1ccc(NC(=O)C(C)c2cccc(C(=O)c3ccccc3)c2)cc1 (stereo unspecified) | / | . | . | / | / | /
COc1cc2cc(CCCOC(=O)c3ccc(F)cc3)oc(=O)c2cc1OC | / | . | . | . | . | -25
COc1ccc2c3c([nH]c2c1)[C@H](CO)N(C(C)=O)CC31CN(Cc2cc(-c3ccccc3)on2)C1 | / | / | / | / | . | .
Cc1ccc(S(=O)(=O)Nc2nc(C)c(C(=O)Nc3ccccc3)s2)cc1 | . | . | / | . | . | .
CC(C)[C@H](C)NC(=O)N(C)C[C@H]1OCc2ccccc2-c2c(n(C)c3ccccc23)C(=O)N([C@@H](C)CO)C[C@H]1C | / | / | . | / | . | .
COc1cccc(C(=O)NC2CCCc3c2cnn3-c2ccc(C)c(C)c2)c1OC (stereo unspecified) | . | . | . | . | . | .
COc1nc(-c2ccccc2Cl)ccc1C#N | . | 56 | / | . | / | /
CC(=O)c1sc2nc(C)c3c(c2c1N)CCCC3 | . | . | . | . | . | -33
Cc1nn(Cc2ccccc2Cl)c(C)c1C(=O)N1CCN(c2ccccc2)CC1 | . | . | . | . | . | -26.6
CCCNC(=O)[C@@H]1[C@@H](CO)[C@@H]2Cn3c(ccc(C4=CCCC4)c3=O)[C@@H]2N1C(=O)CC1CC1 | / | / | / | / | . | .
